Data on nine compounds can be found in PubChem BioAssay AID651952 (The Scripps Research Institute Molecular Screening Center, 2012).

Screen size: about 2,400 compounds; about 940 (39%) were called active. Not all results are given here. Values without a mark were called inactive.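 How the source made its calls: active means inhibition above the plate's mean compound inhibition plus 3 SD, computed per plate (cut at about 22% in these data); inactive means the rest.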

The nature of the test: inhibition of ATP-evoked calcium response in CHO-Ga16 cells, counter-screen for TAAR1 agonist project, cell-based, fluorescence (AID 651952).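 Further: 0% = EC80 ATP with DMSO and 100% = DMSO wells without ATP.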 The settings on record: CHO-Ga16 ATP-induced calcium, Fluo-8 fluorescence; at 3 µM; stronger effect = higher value. The procedure, abridged:
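replicates = triplicate wells per compound | material = CHO-Gα16 parent cell line without hTAAR1 | incubation = 17–24 h seeding, dye 75 min 37 °C, 30 min RT | measure = percent inhibition from peak-to-pre-ATP-basal fluorescence ratio, scaled between controls | signal = Fluo-8 fluorescence, Ex 470–495 nm, Em 515–575 nm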
(In general: Counterscreens check selectivity or assay interference.)
Regarding `CCCCC(=O)N/N=C/c1c(O)n(CC)c(=S)n(CC)c1=O`, the inhibition (commonly how much of the control response was suppressed) was 64.5% (active).
With `CCC(=NCCc1ccccc1)c1c(O)n(C2CCCCC2)c(=O)[nH]c1=O` the figure was 21.1%.
To `Clc1ccc2nc3c(c(-c4ccccc4)c2c1)CNCC3` belongs 0.28%.
Turning to `Cc1cccc(N2C(=O)NC(=O)/C(=C\c3cnn(-c4ccccc4)c3)C2=O)c1`, the inhibition was 40.6% (active).
To `CC(Cc1ccccc1)NC=O` (centres undefined) belongs 11.2%.
With `COc1ccc(Br)cc1CNCCc1cccc(Cl)c1` the figure was 14.7%; with `O=C1NC(=O)N(Cc2ccco2)C(=O)/C1=C\c1ccc(-c2ccc(F)cc2)o1`, 44% (active).
With `NCC(O)c1ccc(O)cc1` (centres undefined) the figure was 3.87%.
Turning to `c1ccc(CCNC2CCCCCC2)cc1`, the inhibition was 2.61%.
